Data as given in ChEMBL document CHEMBL4007417, “Target Elucidation by Cocrystal Structures of NADH-Ubiquinone Oxidoreductase of Plasmodium falciparum (PfNDH2) with Small Molecule To Eliminate Drug-Resistant Malaria” (J Med Chem, 2017).
The source made the active and inactive calls. The rule behind the calls is not given here.

What was measured:
[1] = Inhibition of Plasmodium falciparum wild type NDH2 expressed in Escherichia coli BL21 using NADH and ubiquinone-1 as substrate by spectrophotometric analysis
Method in brief: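 Recombinant PfNDH2 activity measured spectrophotometrically at 25 °C. Buffer: 50 mM MOPS pH 7.0, 150 mM NaCl, 1 mM EDTA, 0.01% Triton X-100. Substrates 50 µM NADH and 30 µM ubiquinone-1, with 0.5 nM enzyme and selected inhibitor concentrations.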

[2] = Inhibition of Plasmodium falciparum NDH2 N92R mutant expressed in Escherichia coli DH5alpha competent cells using NADH and ubiquinone-1 as substrate by spectrophotometric analysis
Method in brief: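 Recombinant PfNDH2 point or double mutants assayed spectrophotometrically at 25 °C. Buffer: 50 mM MOPS pH 7.0, 150 mM NaCl, 1 mM EDTA, 0.01% Triton X-100. Substrates 50 µM NADH and 30 µM ubiquinone-1, with 0.5 nM enzyme and selected inhibitor concentrations.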

[3] = Binding affinity to Plasmodium falciparum NDH2 expressed in Escherichia coli BL21 assessed as NADH Kd by SPR assay (reference value: 5.22 uM)
Plasmodium falciparum [4] = experiment: Non-competitive inhibition of Plasmodium falciparum NDH2 expressed in Escherichia coli BL21 up to 50 nM by spectrophotometric analysis
Plasmodium falciparum [5] = experiment: Antimalarial activity against multi drug-resistant asexual blood stage Plasmodium falciparum D10 after 72 hrs by SYBR green-based fluorometric analysis; assay type: functional; conditions: D10, 72 h
Method in brief: (§1)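 Mid-ring-stage cultures (~6-10 h post-invasion) at 1% parasitemia and 2% hematocrit, in triplicate. Twofold serial dilutions from a top concentration of 100 nM. Incubated 72 h at 37 °C under 5% CO2/5% O2/90% N2. Lysis buffer containing 5×SYBR Green I added, 20 min in the dark, fluorescence read at ex 485/em 538 nm. EC50 derived.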

Plasmodium falciparum [6] = experiment: Antimalarial activity against […] asexual blood stage Plasmodium falciparum 3D7 after 72 hrs by SYBR green-based fluorometric analysis; assay type: functional; conditions: 3D7, 72 h; method in brief: as §1
Plasmodium falciparum [7] = experiment: (§2) Antimalarial activity against quinine-resistant asexual blood stage Plasmodium falciparum 3D7 assessed as reduction in parasite recrudescence at 10 times EC50 for 72 hrs measured after 28 days post invasion by Giemsa staining-based light microscopic analysis; assay type: functional
Method in brief: (§3)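 Parasite cultures exposed for 72 h to 10× EC50 of inhibitor. Drug then removed and cultures maintained for 28 days post treatment. Recrudescence monitored by microscopy.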

Plasmodium falciparum [8] = experiment: as §2, with “chloroquine/quinine/sulfadoxine-pyrimethamine/amodiaquine-resistant” for “quinine-resistant”, “Dd2” for “3D7”; assay type: functional; method in brief: as §3
Plasmodium falciparum [9] = experiment: Antimalarial activity against dihydroartemisinin-resistant asexual blood stage Plasmodium falciparum 803 assessed as reduction in parasite recrudescence at 10 times EC50 for 72 hrs measured after 28 days post invasion by Giemsa staining-based light microscopic analysis; assay type: functional; method in brief: as §3
Plasmodium falciparum [10] = experiment: Antimalarial activity against Plasmodium falciparum 3D7 assessed as alteration of parasite morphology at 10 times EC50 dosed at ring stage […] by Giemsa staining-based light microscopic analysis; assay type: functional, organism-based
Plasmodium falciparum [11] = experiment: Antimalarial activity against mid/late trophozoite stage of Plasmodium falciparum 3D7 assessed as reduction in parasitemia at 10 times EC50 administered at synchronized early ring stages and then removed from culture at 2 hrs intervals after 34 hrs paraiste invasion stage and measured till 40 hrs post invasion by SYBR green-based fluorometric analysis; assay type: functional; set-up: scale not given: the % may be the effect or the level left
Method in brief: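 Synchronized early-ring P. falciparum 3D7 treated with about 10×EC50 compound. Compound removed at 2 h intervals starting at t=34 h (trophozoite), then parasites returned to compound-free medium. Maturation through a single ~48 h asexual cycle followed.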

HeLa = experiment: Cytotoxicity against human HeLa cells assessed as reduction in cell viability up to 2 uM after 48 hrs by MTT assay; assay type: cell-based
Method in brief: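 HeLa cell viability measured by MTT assay with compound at concentrations up to 2 µM.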

Plasmodium yoelii [12] = experiment: Antimalarial activity against Plasmodium yoelii YM infected in BALB/c mouse assessed as time duration for parasite cure at 5 mg/kg, sc administered QD for 4 days starting at 2 hrs post infection by Giemsa-staining based microscopic analysis; assay type: functional
Method in brief: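 P. yoelii-infected mice, n=3 per group. Subcutaneous injection once daily for 4 days starting at 2 h post infection. Growth inhibition determined at 24 h post treatment by blood-smear microscopy. Cure time taken as the minimum period to cure all mice in the group.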

Plasmodium yoelii [13] = experiment: Antimalarial activity against Plasmodium yoelii YM infected in BALB/c mouse assessed as time duration for parasite cure at 10 mg/kg, sc administered QD for 4 days starting at 96 hrs post infection by Giemsa-staining based microscopic analysis; assay type: functional
Method in brief: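 P. yoelii-infected mice, n=3 per group. Subcutaneous injection once daily for 4 days starting at 96 h post infection. Parasitemia followed on blood-smear microscopy, with inhibition measured at 24 h post treatment. Cure time taken as the minimum period to cure all mice; survival recorded at 40 days. DMSO controls included.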

Plasmodium yoelii [14] = experiment: Antimalarial activity against Plasmodium yoelii YM infected in BALB/c mouse assessed as time duration for parasite cure at 10 mg/kg, sc administered BID for 4 days starting at 96 hrs post infection, 8 hrs apart by Giemsa-staining based microscopic analysis; assay type: functional
Method in brief: (§4)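 P. yoelii-infected mice, n=3 per group. Subcutaneous injection twice daily, 8 h apart, for 4 days starting at 96 h post infection. Growth inhibition read from blood smears at 24 h post treatment. Cure time taken as the minimum period to cure all mice in the group. DMSO controls included.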

Plasmodium yoelii [15] = experiment: Antimalarial activity against Plasmodium yoelii YM infected in BALB/c mouse assessed as mouse survival at 10 mg/kg, sc administered BID for 4 days starting at 96 hrs post infection, 8 hrs apart by Giemsa-staining based microscopic analysis; assay type: functional
Method in brief: (§5)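 Mice inoculated with 1×106 P. yoelii parasites. Subcutaneous dosing for 4 days starting 96 h post infection, given once daily or twice daily 8 h apart. Parasitemia followed on Giemsa-stained blood smears. Survival recorded at 40 days post infection; groups of n=3. DMSO-only mice served as untreated controls.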

Plasmodium yoelii [16] = experiment: Antimalarial activity against Plasmodium yoelii YM infected in BALB/c mouse assessed as time duration for parasite cure at 90 mg/kg, sc administered BID for 4 days starting at 96 hrs post infection, 8 hrs apart by Giemsa-staining based microscopic analysis; assay type: functional; method in brief: as §4
Plasmodium yoelii [17] = experiment: Antimalarial activity against Plasmodium yoelii YM infected in BALB/c mouse assessed as mouse survival at 90 mg/kg, sc administered BID for 4 days starting at 96 hrs post infection, 8 hrs apart by Giemsa-staining based microscopic analysis; assay type: functional; method in brief: as §5
Plasmodium yoelii [18] = experiment: Antimalarial activity against Plasmodium yoelii YM infected in BALB/c mouse assessed as parasite cure level at 10 to 90 mg/kg, ip administered on days 1 post infection by Giemsa-stained microscopic analysis; assay type: functional, organism-based
Method in brief: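 Mice (groups of three) inoculated with 1×10^6 P. yoelii parasites. Single intraperitoneal dose of 10, 30 or 90 mg/kg given 24 h after inoculation. DMSO-only untreated group included. Outcome followed by blood-smear microscopy for cure, with survival scored at 40 days post infection.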

Plasmodium falciparum [19] = experiment: Binding affinity to Plasmodium falciparum NDH2 expressed in Escherichia coli BL21 assessed as reduction in NADH Kd by SPR assay
Plasmodium falciparum [20] = experiment: Synergistic antimalarial activity against Plasmodium falciparum in presence of chloroquine; assay type: functional
Method in brief: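 In vitro drug interaction analyses with other antimalarials against P. falciparum. Experiments repeated three times; error bars s.e.m.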

Cc1c(-c2ccc(Cc3ccc(OC(F)(F)F)cc3)cc2)[nH]c2cccc(F)c2c1=O
IC50 [1]: 0.00373 µM | IC50 [2]: 0.0167 µM | Kd [3]: 37.2 µM | inhibition (Plasmodium falciparum [4]): Active | EC50 (Plasmodium falciparum [5]): 0.00918 µM | EC50 (Plasmodium falciparum [6]): 0.0113 µM | Activity (Plasmodium falciparum [7]): Active | Activity (Plasmodium falciparum [8]): Active | Activity (Plasmodium falciparum [9]): Active | Activity (Plasmodium falciparum [10]): Active | Activity (Plasmodium falciparum [11]): >=50% | Activity (HeLa): Non-Toxic | Time (Plasmodium yoelii [12]): 28 days | Time (Plasmodium yoelii [13]): 17 days | Time (Plasmodium yoelii [14]): 16 days | survival at 10 mg/kg (Plasmodium yoelii [15]): 100% | Time (Plasmodium yoelii [16]): 4 days | survival at 90 mg/kg (Plasmodium yoelii [17]): 100% | Activity (Plasmodium yoelii [18]): Active | fold change (FC) (Plasmodium falciparum [19]): 7 | fractional inhibitory concentration index (FICI) (Plasmodium falciparum [20]): 1.52
